From PubChem BioAssay
Mot1-301 SUMO: blocks SUMOylation pathway, rescuing yeast Mot1-301 growth | S. cerevisiae Mot1-301 growth rescue, ATP luminescence, 38.5C; percent above DMSO median, 100 means doubled | growth rescue, % at 18.8 µM | 320,000 tested, 1% active | AID 2716;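 active = every valid replicate shows activation above 250% relative to neutral control wells; inactive = the rest, any valid replicate at or below 250%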;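 also: OY570 slx delta 5 strain wells were the positive control but not used for scaling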
Statin myotox sup: suppressors of simvastatin-induced myotoxicity in C2C12 myotubes; ATP luminescence, 48 h; scaled: DMSO 0, geranylgeraniol control 100; 330,000 tested, 0.78% active; AID 602340; rescue of ATP level, % at 7.49 µM;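 active = mean ATP rescue above about 67%, or every replicate alone reaching that limit, limit read from the data, passing the limit was not always enough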;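 also: myotubes were challenged with 10 µM simvastatin during compound exposure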
Cneo AK release: Cryptococcus neoformans lysis via adenylate kinase release; C. neoformans lysis, adenylate kinase release luminescence, 4 h; normalised: neutral wells 0, clomiphene wells 100; lysis activity, % at 15 µM; 360,000 tested, 0.2% active; AID 651654;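 active = mean lysis activity across replicates of at least 80%, whatever share of replicates individually reach that level; inactive = mean lysis activity below 80%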
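Assay system: Cryptococcus neoformans yeast cells / Dosing: single-point compound dose / Timing: 4 h at 37 °C static, read 1 h later / Measured by: luminescence of released adenylate kinase using an AK detection reagent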
Starred values were filed as active, the others as inactive; . = no result shown. Shown are actives, neighbours in structure and some others; about 1.5% of the full set was active somewhere.

SMILES	Mot1-301 SUMO	Statin myotox sup	Cneo AK release
O=C(NCC12CC3CC(CC(C3)C1)C2)c1nn2c(c1Cl)NC(c1ccco1)CC2C(F)(F)F (configuration not stated)	1.9	137.3*	-1.6
C[C@H](CO)N1C[C@H](C)[C@H](CN(C)Cc2ccc(Cl)c(Cl)c2)Oc2ccc(NC(=O)Nc3ccc(C(F)(F)F)cc3)cc2CC1=O	.	-17.3	-3.3
O=C(C1CCC1)N1CC[C@@H]2[C@H](CO)Nc3ccc(-c4cccc(F)c4)cc3[C@@H]21	.	-13.5	-8.4
COCCCNC(=O)c1c(NC(=O)C2COc3ccccc3O2)sc2c1CCCC2 (configuration not stated)	.	95.7*	-2.0
O=C(Nc1nc(-c2ccco2)cs1)c1ccccc1	9.5	-10.8	-5.1
O=C(Nc1ccc2c(c1)[C@H]1C[C@H](CC(=O)N3CCOCC3)O[C@H](CO)[C@H]1O2)c1ccc2c(c1)OCO2	.	-0.1	-22.2
Cn1nnnc1SCC(=O)N1CCCc2ccccc21	6.0	-10.8	1.4
Cc1ccc(NC(=O)Nc2ccc(C(=O)N3CCOCC3)cc2)cc1	23.5	28.5	-6.9
CCC(NS(=O)(=O)c1ccc(C)cc1)C(=O)Nc1ccc(NC(C)=O)cc1 (configuration not stated)	17.8	138.5*	2.3
O=C(c1ccc(CN2CCOCC2)cc1)N1CCN(c2cccc(Cl)c2)CC1	10.4	103.3*	0.4
COc1ccc(S(=O)(=O)N[C@@H]2CC[C@@H](CC(=O)N3CCN(c4ccccc4)CC3)O[C@H]2CO)cc1	.	5.4	16.1
O=C(CSc1ncnc2c1cnn2-c1ccc(Cl)cc1)NCc1ccc2c(c1)OCO2	0.6	.	600.1*
COc1ccc(CN(C)C[C@H]2Oc3ccc(NS(=O)(=O)c4ccc(Cl)cc4)cc3CC(=O)N([C@@H](C)CO)C[C@@H]2C)cc1	.	86.0*	0.4
Cc1ccc2c(C)c(C(=O)N3CCN(Cc4ccccn4)CC3)oc2c1C	5.4	.	81.6*
C[C@@H]1CN([C@H](C)CO)C(=O)c2cccc(NC(=O)c3ccncc3)c2O[C@@H]1CN(C)CC1CC1	.	-10.0	3.1
CCCC(=O)Nc1ccc2c(c1)OC[C@@H](C)N(CCc1ccccc1)C[C@H](C)[C@H](OC)CN(C)C2=O	.	-3.2	.
COc1ccc(S(=O)(=O)Nc2ccc3c(c2)CC(=O)N([C@@H](C)CO)C[C@@H](C)[C@H](CN(C)Cc2ccc(Oc4ccccc4)cc2)O3)cc1	.	97.5*	-4.1
COc1cccc(CNC(=O)C(CC(C)C)NC(=O)c2ccccc2C)c1 (configuration not stated)	-9.3	15.6	-0.1
CC(C)=CC(=O)N1CCCC(N2CCN(c3ccccc3C)CC2)C1 (configuration not stated)	-8.6	14.4	3.3
C=C(C)C(=O)OCCCCCCOc1ccc(C(=O)O)cc1	-10.2	97.0*	-1.2
O=C(CSc1ncnc2c1cnn2-c1ccccc1)Nc1ccc2c(c1)OCO2	87.1	.	.
C[C@@H]1CN([C@H](C)CO)C(=O)Cc2cc(NC(=O)Cc3cn(C)c4ccccc34)ccc2O[C@@H]1CN(C)Cc1ccccc1	.	47.8	-22.1
C/C(=N\Nc1ccc(F)cc1F)c1ccc(F)cc1	218.8	.	.
O=C(C[C@H]1CC[C@@H]2[C@H](COC[C@H](O)CN2C(=O)c2ccccc2)O1)N1CCc2ccccc2C1	.	11.4	4.0
COc1ccc(NC(=O)N(C)C[C@@H]2Oc3ccc(NC(=O)c4ccncc4)cc3C(=O)N([C@H](C)CO)C[C@H]2C)cc1	.	8.7	0.5
SMILES	Mot1-301 SUMO	Statin myotox sup	Cneo AK release
CCCC(=O)Nc1ccc2c(c1)C(=O)N(C)C[C@@H](OC)[C@H](C)CN(C(=O)c1ccccc1F)[C@H](C)CO2	.	-9.8	1.7
O=C(O)CCC(=O)Nc1cccc(C(=O)Nc2cccc(Cl)c2)c1	-2.4	-3.2	-1.7
COn1c(-c2ccccc2)nc2c1CCc1c-2no[n+]1[O-]	3.7	88.9*	-0.9
CC(C)NC(=O)N(C)C[C@@H]1Oc2c(NS(=O)(=O)c3cn(C)cn3)cccc2C(=O)N([C@H](C)CO)C[C@@H]1C	.	.	7.1
CCC(CC)C(=O)Nc1nnc(SCC(=O)NC2CC2)s1	2.2	.	-1.6
O=C(C[C@@H]1CC[C@@H]2[C@H](COC[C@@H](O)CN2Cc2nccs2)O1)NCc1ccc(Cl)cc1	.	-0.5	1.5
Cc1ccc(C(=O)OC(C)C(=O)NCc2ccc3c(c2)OCO3)cc1S(=O)(=O)N1CCOCC1 (configuration not stated)	-7.4	25.2	0.1
CC(C)CNS(=O)(=O)c1cc(C(=O)O)c(Cl)cc1Cl	-22.0	.	.
CC1CCN(c2nc3ccccc3nc2C(C#N)C(=O)NC2CCCCC2)CC1 (configuration not stated)	-1.7	.	.
Cn1ncc(C#N)c1/N=C/N1CCOCC1	-15.6	117.3*	-2.6
COc1cc(C)c(S(=O)(=O)NCc2ccc3c(c2)OCO3)cc1C	0.7	-4.6	0.8
Cc1ccc2nc(-c3ccc(NS(=O)(=O)c4c(C)n(C)c(=O)n(C)c4=O)cc3)sc2c1	323.5*	.	.
CCn1cc(C(=O)N[C@H](C)c2ccccc2)c(=O)c2cc(F)c(N3CCN(C)CC3)cc21	815.4*	.	.
c1cc2cc(-c3c(-c4ccc5c(c4)OCO5)noc3-c3ccsc3)ccc2[nH]1	1.5	125.6*	-2.7
C[C@H](CO)N1C[C@H](C)[C@@H](CN(C)S(=O)(=O)c2cccs2)OCCCC[C@H](C)Oc2ccc(NC(=O)CCCN(C)C)cc2C1=O	.	.	-1.0
OCCNCc1cccc(-c2ccccc2)c1O	.	100.3*	4.4
COCc1cn(CC[C@@H]2CC[C@H](NC(=O)Nc3ccc(OC)cc3)[C@H](CO)O2)nn1	.	0.0	-4.5
Cc1noc(C)c1NC(=O)N(C)C[C@@H]1Oc2ccc(NS(=O)(=O)c3cn(C)cn3)cc2CC(=O)N([C@H](C)CO)C[C@H]1C	.	26.1	103.3*
CCNC(=O)C[C@H]1CC[C@H](NC(=O)C2CCC2)[C@H](CO)O1	.	-5.7	-1.3
CCc1nnc(SCC(=O)Nc2ccc(C(C)=O)cc2)nc1CC	8.1	112.5*	-1.1
O=C(CSc1nnnn1-c1cccc2c1CCCC2)N1CCCCC1	0.7	105.0*	-1.7
Cc1ccc(S(=O)(=O)N[C@@H]2CC[C@H](CCNC(=O)C3CCCC3)O[C@@H]2CO)cc1	.	0.9	85.8*
COc1ccc(C(=O)NC(=S)Nc2ccccc2N2CCCCC2)cc1[N+](=O)[O-]	-25.2	.	.
COc1ccc(CNC(=S)N2CCN(S(=O)(=O)c3cccc(F)c3)CC2)cc1	0.9	23.9	.
C[C@@H]1CCCCO[C@H](CN(C)C(=O)CCCN(C)C)[C@H](C)CN([C@@H](C)CO)C(=O)c2cc(NC(=O)Cc3ccccc3)ccc2O1	.	.	2.2
CNC(=S)NNC(=O)c1ccc(=O)n(Cc2cccc(C(F)(F)F)c2)c1	-13.5	.	3.7
